MC4R antag cAMP – MC4R antagonists of cAMP signaling, primary screen, cell-based, TR-FRET, antagonist arm of biased-ligand search; 0.48% of 360,000 active; MC4R-expressing cells, MTII-stimulated cAMP, LANCE TR-FRET; inhibition, % at 6.5 µM; AID 540295, 2011;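 active = inhibition above its plate's cutoff, the mean of tested wells on that plate plus 3 SD, cut at about 29% in these data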;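 note: 0% = Melanotan II alone and 100% = Melanotan II plus saturating MCL0020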
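system = U2OS cells with stable human MC4R expression | also added = Melanotan II challenge after compound preincubation | dosing = one concentration, 6.5 µM nominal | incubation = compound 30 min, challenge 1 h, detection 1 h | measured by = TR-FRET with Eu-cAMP and labeled anti-cAMP, 671 nm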
SMARCA2 act – SMARCA2 (BRM) function activators, primary screen, cell-based, luminescence, high throughput; 1% of 370,000 active; MG213 cells, MMTV-luciferase reporter, dexamethasone, overnight; activation, % at 9.1 µM; in the data active = activation above about 7.8%;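 note: 0% = vehicle wells and 100% = reference activator wells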
MPTP block – mitochondrial permeability transition pore inhibitors, primary screen, biochemical, isolated mouse mitochondria, absorbance; Ca2+ swelling absorbance, 30 min; inhibition, % at 10 µM; 1.4% of 360,000 active; AID 602449, 2012;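 active = inhibition of 50% or more, scaled per plate between neutral and stimulator controls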;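 note: 0% = DMSO wells given calcium and 100% = 1 mM EGTA wells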
MC4R ag barr – MC4R agonists recruiting beta-arrestin, primary screen, cell-based, luminescence, agonist arm of biased-ligand search | U2OS MC4R beta-arrestin complementation; percent of melanotan II response, DMSO zero | activation, % at 8.9 µM | 0.98% of 360,000 active | AID 540308, 2011;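 active = activation above a per-plate cutoff, the mean activation of sample wells on that plate plus 3 SD, cut at about 8% in these data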
ATG4B inhibitor – ATG4B protease inhibitors, primary screen, biochemical, fluorescence, uHTS; Cysteine protease ATG4B (Homo sapiens), Q9Y4P1; ATG4B cleavage of LC3-PLA2, NBD-HPC fluorescence, 1 h; inhibition, % at 8.33 µM; 0.51% of 340,000 active; AID 504462, 2011; in the data active = inhibition above about 40%
Target sequence (Q9Y4P1 whole entry, looked up): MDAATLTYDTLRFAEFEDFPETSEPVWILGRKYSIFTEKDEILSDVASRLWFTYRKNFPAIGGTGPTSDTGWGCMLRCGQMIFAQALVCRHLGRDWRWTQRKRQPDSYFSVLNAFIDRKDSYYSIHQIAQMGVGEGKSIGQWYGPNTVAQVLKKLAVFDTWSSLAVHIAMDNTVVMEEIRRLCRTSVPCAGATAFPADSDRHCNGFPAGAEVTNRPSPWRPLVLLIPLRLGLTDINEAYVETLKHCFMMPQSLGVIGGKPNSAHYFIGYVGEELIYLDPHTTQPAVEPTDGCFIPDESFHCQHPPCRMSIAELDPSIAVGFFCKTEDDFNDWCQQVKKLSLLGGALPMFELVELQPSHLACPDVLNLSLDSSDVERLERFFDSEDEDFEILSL
SMARCA2 act conf – SMARCA2 (BRM) function activators, confirmation, cell-based, luminescence, triplicate; shares compounds with SMARCA2 act; MG213 cells, MMTV-luciferase with dexamethasone, overnight; MG213 cells expressing E1A, Rb sequestered; DMSO wells 0%, reference activator 100%; activation, % at 9.1 µM; 30% of 3,500 active;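 active = activation above its plate's cutoff, the mean activation of tested wells plus 3 SD, cut at about 7.9% in these data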
VP16 Luc act – GAL4-VP16 luciferase reporter activation, counter-screen for SMARCA2 (BRM) activator project, cell-based, pG5luc, luminescence, high throughput | shares compounds with SMARCA2 act | activation, % at 9.1 µM | 41% of 3,500 active | AID 686939, 2013 | HEK293 GAL4-VP16 pG5luc reporter; scaled: DMSO wells 0%, SAHA wells 100%;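 active = activation above the solvent-only control well mean plus 3 SD, averaged across control plates, cut at about 5.2% in these data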
The depositor's hits bear a star; x = no result shown. A selection: hits, their analogues and other compounds. The true share with any hit is near 4.1%.

SMILES | MC4R antag cAMP | SMARCA2 act | MPTP block | MC4R ag barr | ATG4B inhibitor | SMARCA2 act conf | VP16 Luc act
O=C(O/N=C1\CCCc2ccccc21)c1ccc(F)cc1 | -2 | 9.7* | 1 | 1 | -6 | 5 | -1
Cn1c(/C=C/c2ccc(Cl)cc2)nc2ccccc2c1=O | -1 | 8.7* | 1 | 9.0* | -8 | 4 | 6.1*
Cc1ccc(Cn2cc(CN3[C@@H](Cc4ccccc4)COc4cc(Br)ccc4S3(=O)=O)nn2)cc1 | x | -2 | x | x | x | x | x
C/C(CC(=O)Nc1ccc2c(c1)OCO2)=N\NC(=O)c1ccccc1N | 21 | 17* | 1 | 2 | -5 | -2 | 2
COC(=O)C(Cc1ccc(O)cc1)N1Cc2ccccc2C1=O (stereo unspecified) | 2 | 9.1* | -1 | -1 | 2 | 6 | 9.3*
Cc1nc(NC(=O)Nc2ccc(Cl)cc2)sc1C | -8 | 8.6* | 6 | 3 | 14 | 3 | 10*
Cc1ccc(NC(=O)/C=C/c2ccc3c(c2)OCO3)nc1 | -10 | 9.3* | 0 | -2 | -5 | 12* | 6.6*
CCOc1ccc(NC(=O)CSc2nccn2Cc2ccco2)cc1 | -1 | 11* | -1 | -2 | 0 | 1 | 5
O=c1nccc(N/N=C/c2ccccc2)[nH]1 | 9 | 8.2* | -1 | -2 | -3 | 6 | 4
C/C(=C\c1ccccc1)C(=O)Nc1cc(C)on1 | 4 | 9.9* | -1 | -1 | -10 | 5 | 6.9*
COc1ccc(NC(=O)C/C(C)=N/NC(=O)c2ccccn2)c(OC)c1 | 1 | 10.0* | 0 | -1 | -5 | 2 | 5.8*
COC[C@H]1CCCN1c1ccc2c(c1)O[C@H]1CCN(C1)S2(=O)=O | x | -1 | x | x | x | x | x
COc1ccc(S[C@]2(C(=O)N3CCCC3)CC(=O)N(C(=O)Nc3ccc(C)c(Cl)c3)[C@@H]2c2ccc(OC)cc2)cc1 | x | -1 | x | x | x | x | x
O=C(Nc1nc(-c2nc3ccccc3s2)cs1)c1ccco1 | 7 | 12* | 1 | 1 | -10 | 9.5* | 8.3*
CC(C)c1cc(C(C)C)c(S(=O)(=O)N2CCC(C(=O)NCc3cccs3)CC2)c(C(C)C)c1 | x | -3 | x | x | x | x | x
COc1ccc(CCNc2ncccc2C#N)cc1OC | 7 | 10* | -2 | 0 | -4 | 7 | 9.6*
COCCNS(=O)(=O)c1ccc2c(c1)C(=O)c1cc(S(=O)(=O)NCCOC)ccc1-2 | 3 | -3 | -2 | 0 | -5 | x | x
COc1cccc2sc3ccc(NCCC4CCCN4C)cc3c(=O)c12 (stereo unspecified) | -14 | 0 | -2 | -1 | -4 | x | x
COc1ccc(CCNCCC(=O)Nc2c(C)cc(C)cc2C)cc1OC | 2 | 9.0* | 23 | 0 | -6 | 5 | 1
CC(C)[C@@H]1NC(=O)[C@H]2C[C@@]3(c4ccccc4)c4ccccc4N[C@H]3N2C1=O | x | -2 | x | x | x | x | x
Clc1ccc(CO/N=C2\CCCc3nonc32)cc1 | 18 | 13* | 9 | 1 | 3 | 8.1* | 4
CCCC(=O)Nc1nc2ccc(C(=O)OCC)cc2s1 | 3 | 2 | 1 | 1 | -12 | x | x
Cc1[nH]c2ccccc2c1/C=N/Nc1nc(Nc2ccc(F)cc2)nc(N2CCOCC2)n1 | 14 | 1 | 1 | 0 | -5 | x | x
COc1cccc(C(=O)Nc2ccc3c(c2)C(=O)c2ccccc2C3=O)c1 | -12 | 12* | 3 | 1 | 0 | 3 | 12*
